Results as given in ChEMBL document CHEMBL3091351, “The 3,7-diazabicyclo[3.3.1]nonane scaffold for subtype selective nicotinic acetylcholine receptor (nAChR) ligands. Part 1: the influence of different hydrogen bond acceptor systems on alkyl and (hetero)aryl substituents” (Bioorg Med Chem, 2013).

Columns and labels:
[1] = biological target: Neuronal acetylcholine receptor; alpha4/beta2 (Rattus norvegicus, UniProt P09483+P12390); assay: Displacement of [3H]epibatidine from alpha4beta2 nAChR in Sprague-Dawley rat forebrain P2 fraction after 90 mins by liquid scintillation counting analysis
In short: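 Rat forebrain P2 membranes (60 µg protein) in HSS buffer with 0.5 nM (±)-[3H]epibatidine and 6–9 test concentrations. Incubated 90 min at 22 °C; non-specific binding defined with 300 µM (−)-nicotine. Filtered through PEI-presoaked glass fibre filters and counted by liquid scintillation. Run in duplicate to quadruplicate, with 2–10 independent experiments.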

[2] = Displacement of [3H]epibatidine from (alpha1)2beta1gammadelta nAChR in Torpedo californica electroplax after 90 mins by liquid scintillation counting analysis; set-up: species or system Tetronarce californica
In short: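 Torpedo californica electroplax membranes (60–70 µg) incubated with (±)-[3H]epibatidine and 6–9 test concentrations in HSS buffer, 90 min at 22 °C. 300 µM (−)-nicotine defined non-specific binding. PEI-presoaked glass fibre filtration, scintillation counting; duplicate to quadruplicate, 2–10 independent experiments.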

[3] = Displacement of [3H]epibatidine from alpha3beta4 nAChR in calf adrenal membranes fraction after 90 mins by liquid scintillation counting analysis; assay type: cell membranes, Bos taurus
In short: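 Calf adrenal membranes (60–70 µg) in HSS buffer with 0.5 nM (±)-[3H]epibatidine, 6–9 test concentrations, 90 min at 22 °C. Non-specific binding with 300 µM (−)-nicotine. PEI-presoaked glass fibre filtration, liquid scintillation read-out; duplicate to quadruplicate, 2–10 independent experiments.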

[4] = biological target: Neuronal acetylcholine receptor subunit alpha-7 (Rattus norvegicus, UniProt Q05941); assay: Displacement of [3H]methyllycaconitine from alpha7 nAChR in Sprague-Dawley rat forebrain P2 fraction after 90 mins by liquid scintillation counting analysis
Neuronal acetylcholine receptor subunit alpha-7, sequence (Q05941 whole entry): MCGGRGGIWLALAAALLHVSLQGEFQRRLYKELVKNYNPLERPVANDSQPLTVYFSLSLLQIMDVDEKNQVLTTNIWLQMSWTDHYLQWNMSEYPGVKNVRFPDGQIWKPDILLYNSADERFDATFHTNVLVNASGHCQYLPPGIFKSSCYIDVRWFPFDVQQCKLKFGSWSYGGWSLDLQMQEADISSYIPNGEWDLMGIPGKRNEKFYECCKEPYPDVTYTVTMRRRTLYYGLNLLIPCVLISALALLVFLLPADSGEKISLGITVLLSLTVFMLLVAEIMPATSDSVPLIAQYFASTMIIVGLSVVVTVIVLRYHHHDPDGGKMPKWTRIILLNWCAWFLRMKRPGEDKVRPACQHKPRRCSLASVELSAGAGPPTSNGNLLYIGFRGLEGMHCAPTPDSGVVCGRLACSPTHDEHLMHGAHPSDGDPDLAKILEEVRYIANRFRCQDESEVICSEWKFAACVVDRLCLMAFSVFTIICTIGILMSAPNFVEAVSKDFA

Neuronal acetylcholine receptor; alpha4/beta2, sequence (P09483 whole entry): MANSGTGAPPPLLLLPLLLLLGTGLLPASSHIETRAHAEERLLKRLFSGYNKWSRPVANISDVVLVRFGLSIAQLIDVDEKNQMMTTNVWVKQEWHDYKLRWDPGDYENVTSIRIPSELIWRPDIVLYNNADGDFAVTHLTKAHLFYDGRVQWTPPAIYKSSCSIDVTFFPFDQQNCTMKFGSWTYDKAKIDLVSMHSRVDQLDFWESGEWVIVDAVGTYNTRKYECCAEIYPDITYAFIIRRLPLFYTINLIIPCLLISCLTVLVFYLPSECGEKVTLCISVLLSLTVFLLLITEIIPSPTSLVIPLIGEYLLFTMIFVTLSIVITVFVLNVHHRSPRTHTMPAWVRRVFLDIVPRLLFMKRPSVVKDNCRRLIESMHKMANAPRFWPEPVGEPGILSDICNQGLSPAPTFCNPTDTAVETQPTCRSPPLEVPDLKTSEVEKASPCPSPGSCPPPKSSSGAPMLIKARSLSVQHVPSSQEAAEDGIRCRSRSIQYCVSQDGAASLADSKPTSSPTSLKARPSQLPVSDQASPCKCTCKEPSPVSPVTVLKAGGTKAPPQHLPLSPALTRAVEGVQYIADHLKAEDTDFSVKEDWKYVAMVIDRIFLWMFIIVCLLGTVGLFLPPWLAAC
Neuronal acetylcholine receptor; alpha4/beta2, sequence (P12390 whole entry): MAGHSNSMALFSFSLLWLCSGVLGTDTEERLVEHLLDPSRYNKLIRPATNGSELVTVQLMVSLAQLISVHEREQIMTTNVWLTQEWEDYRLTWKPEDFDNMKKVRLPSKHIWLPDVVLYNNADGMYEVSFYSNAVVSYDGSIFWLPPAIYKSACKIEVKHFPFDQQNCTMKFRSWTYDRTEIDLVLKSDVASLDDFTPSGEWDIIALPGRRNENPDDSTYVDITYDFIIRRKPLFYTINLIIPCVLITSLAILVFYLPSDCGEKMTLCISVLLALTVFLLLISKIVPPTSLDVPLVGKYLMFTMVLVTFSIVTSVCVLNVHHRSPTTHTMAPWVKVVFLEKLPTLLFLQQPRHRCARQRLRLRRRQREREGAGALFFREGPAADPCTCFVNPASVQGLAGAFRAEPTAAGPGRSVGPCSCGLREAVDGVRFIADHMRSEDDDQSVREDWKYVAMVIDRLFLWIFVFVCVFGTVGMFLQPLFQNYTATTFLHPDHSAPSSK

Row | Structure (SMILES) | Ki [1] [µM] | Ki [2] [µM] | Ki [3] [µM] | Ki [4] [µM]
1 | O=C(c1cccc(Cl)c1)N1C[C@@H]2CNC[C@@H](C2)C1 | > 1 | – | – | –
2 | O=C(c1ccccc1)N1C[C@@H]2CNC[C@@H](C2)C1 | 0.454 | > 10 | > 5 | > 10
3 | O=C(N1CCC(Cc2ccccc2)CC1)N1C[C@@H]2CNC[C@@H](C2)C1 | > 10 | > 5 | > 10 | > 5
4 | O=C(c1ccccc1[N+](=O)[O-])N1C[C@@H]2CNC[C@@H](C2)C1 | > 10 | > 10 | > 10 | > 10
5 | CS(=O)(=O)N1C[C@@H]2CNC[C@@H](C2)C1 | > 5 | > 10 | – | –
6 | O=S(=O)(c1ccccc1)N1C[C@@H]2CNC[C@@H](C2)C1 | > 5 | – | > 10 | > 10
7 | N#Cc1cccc(S(=O)(=O)N2C[C@@H]3CNC[C@@H](C3)C2)c1 | 0.97 | – | > 10 | > 10
8 | Cc1ccccc1C(=O)N1C[C@@H]2CNC[C@@H](C2)C1 | > 10 | > 10 | > 10 | > 10
9 | O=C(c1ccc2[nH]ccc2c1)N1C[C@@H]2CNC[C@@H](C2)C1 | 1.8 | – | – | –
10 | CCCN1C[C@H]2C[C@@H](C1)CN(C(C)=O)C2 | > 5 | – | – | –
11 | O=S(=O)(c1ccc(Br)cc1)N1C[C@@H]2CNC[C@@H](C2)C1 | > 5 | – | – | –
12 | N#Cc1ccc(S(=O)(=O)N2C[C@@H]3CNC[C@@H](C3)C2)cc1 | 0.645 | – | > 10 | > 10
13 | O=C(c1ccnc2ccccc12)N1C[C@@H]2CNC[C@@H](C2)C1 | 0.162 | > 10 | > 5 | –
14 | CN(C)C(=O)N1C[C@@H]2CNC[C@@H](C2)C1 | 0.499 | – | > 1 | –
15 | Cn1cccc1C(=O)N1C[C@@H]2CNC[C@@H](C2)C1 | 0.662 | – | – | –
16 | CCN1C[C@H]2C[C@@H](C1)CN(C(C)=O)C2 | > 5 | – | – | –

Row | Structure (SMILES) | Ki [1] [µM] | Ki [2] [µM] | Ki [3] [µM] | Ki [4] [µM]
17 | Cc1ccc(S(=O)(=O)N2C[C@@H]3CNC[C@@H](C3)C2)cc1 | 0.858 | – | > 10 | > 10
18 | O=C(c1ccc2ccccc2c1)N1C[C@@H]2CNC[C@@H](C2)C1 | 0.447 | – | > 10 | > 10
19 | O=C(c1ccc(O)cc1)N1C[C@@H]2CNC[C@@H](C2)C1 | 0.105 | – | – | > 1
20 | O=C(c1ccc(Cl)cc1)N1C[C@@H]2CNC[C@@H](C2)C1 | 0.13 | – | – | > 10
21 | O=C(c1cccc2ccccc12)N1C[C@@H]2CNC[C@@H](C2)C1 | > 10 | – | – | > 10
22 | O=C(c1cccc(C(F)(F)F)c1)N1C[C@@H]2CNC[C@@H](C2)C1 | 0.147 | > 10 | > 3 | –
23 | O=C(c1ccc2ccccc2n1)N1C[C@@H]2CNC[C@@H](C2)C1 | > 1 | > 10 | – | –
24 | O=C(N1CCOCC1)N1C[C@@H]2CNC[C@@H](C2)C1 | 3.8 | – | – | –
25 | O=C(c1ccc2ncccc2c1)N1C[C@@H]2CNC[C@@H](C2)C1 | 0.0813 | – | > 5 | > 10
26 | O=C(c1cccc(F)c1)N1C[C@@H]2CNC[C@@H](C2)C1 | 0.386 | > 10 | > 5 | –
27 | CCN(CC)C(=O)N1C[C@@H]2CNC[C@@H](C2)C1 | > 3 | – | – | –
28 | O=C(c1ccc(Cl)nc1)N1C[C@@H]2CNC[C@@H](C2)C1 | 0.194 | – | > 1 | –
29 | CC(=O)N1C[C@@H]2C[C@@H](CN(C)C2)C1 | 0.2 | – | – | –
30 | O=C(c1ccccc1Cl)N1C[C@@H]2CNC[C@@H](C2)C1 | > 10 | – | – | –
31 | O=C(c1ccc2cn[nH]c2c1)N1C[C@@H]2CNC[C@@H](C2)C1 | 0.205 | – | – | –
32 | O=C(c1ccc(Br)cc1)N1C[C@@H]2CNC[C@@H](C2)C1 | 0.138 | – | > 10 | > 10
